Rows were chosen to be rich in hits. Some 12% of all compounds tested hit in one or more screens of this group.
CHOP inhibitor: inhibitors of CHOP promoter induction, primary screen, cell-based, unfolded protein response, luciferase reporter | CHO-K1 CHOP-promoter luciferase, tunicamycin-induced, 15-18 h | inhibition, % at 10 µM | hit rate 3.8% among 220,000;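 active = compounds that reduced the stress-induced luciferase reporter signal by more than about 70% of percent inhibition, limit read from the data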;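 note: 0% = tunicamycin plus vehicle and 100% = wells without tunicamycin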
MT stabilize HCS: microtubule stabilizers in HeLa cells, primary screen, imaging, high-content imaging; HeLa tubulin immunostaining HCS, 24 h; share of cells brighter than vehicle mean+2SD; % tubulin-high responders, % at 10 µM; hit rate 0.83% among 200,000; AID 2205, 2009;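 active = plate Z-score above 3 for both tubulin-high and condensed-nucleus cell shares, with cell loss under 80%, at 10 µM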;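 note: anti alpha tubulin signal scored within the nucleus-defined area of each cell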
Lmaj promast: Leishmania major promastigote growth inhibition, primary screen; Leishmania major promastigotes, resazurin fluorescence viability; inhibition, % at 10 µM; hit rate 9% among 200,000; AID 1063, 2008; in the data active = inhibition above about 50%;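 note: promastigotes grown with compound for 44 hours at 28 °C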
Dynein cargo inh: inhibitors of GR-EGFP nuclear translocation, primary screen, dynein cargo transport inhibitor project, imaging, high-content, 3617.4 mouse cells; test concentration mostly 20 µM; stimulated with dexamethasone, 1 µM; active compounds read low; z-score, hits read low; hit rate 0.47% among 220,000; AID 1381, 2008;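 active = plate z-score of nuclear minus cytoplasmic receptor signal below a set negative limit, without overly bright fluorescence or cell loss, cut at about -3.5 in these data, passing the limit was not always enough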;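 note: z-score of nuclear minus cytoplasmic ring GR-EGFP intensity difference per well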
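Also added: dexamethasone, 1.0 µM final. Medium: tet-free, stripped-serum medium. Detection: fixed, Hoechst-stained cells imaged at 10x for EGFP. Read-out: nuclear-to-cytoplasmic GR-EGFP distribution per well. Times: induction 48 h, compound 1 h, agonist 30 min.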
Autophagy HCS: autophagy modulators in MEF cells, primary screen, imaging, high-content, MEF GFP-LC3; hit rate 0.98% among 190,000; MEF GFP-LC3 puncta imaging; test concentration mostly 10 µM; calls only at 10 µM (by protocol);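 active = percentage of spot-positive cells more than 3 SD above its plate mean, without a fluorescence outlier flag or 80% toxicity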;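 note: spot-positive cell cutoff set from DMSO-treated cells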
b-catenin transl: modulators of beta-catenin nuclear translocation, primary screen, imaging, HeLa cells, immunofluorescence, high-content; hit rate 0.3% among 190,000; AID 1665, 2009; nuclear translocation activity, % at 5 µM;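 active = nuclear translocation activity above 50% at 5 µM, with a well cell count of 50 or more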;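 note: per-cell ratio of nuclear to cytoplasmic median beta-catenin stain intensity; plate controls were DMSO negative control for no effect and GSK-3 inhibitor IX positive control for full effect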
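System: Human HeLa cells, endogenous beta-catenin | Compound dosing: 5 µM primary, 0.02–20 µM confirmation | Timing: 24 h compound exposure at 37°C, 5% CO2 | Measured by: Fluorescence imaging of beta-catenin antibody stain plus DAPI | Read-out basis: % activation of per-cell nuclear versus cytoplasmic median beta-catenin signal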
Dynein confirm: dynein cargo transport inhibitors, GR-EGFP translocation, confirmation, imaging, high-content imaging, GR-EGFP cells | shares compounds with Dynein cargo inh | 3617.4 GR-EGFP nuclear translocation imaging, dexamethasone-induced | calls only at 20 µM | hit rate 69% among 1,000 | AID 463116, 2010;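 active = inhibition of receptor movement into the nucleus at or above a set limit in both runs, with normal cell brightness and cell count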;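 note: dexamethasone at 1 µM final in well for 30 min; nuclear minus cytoplasmic GR-EGFP mean intensity difference in channel 2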
CHOP confirm: retest of CHOP induction inhibitors, confirmation, cell-based. CHO-CHOP promoter luciferase reporter, tunicamycin-induced, luminescence. shares compounds with CHOP inhibitor. hit rate 45% among 2,100. AID 504437, 2011. inhibition, % at 10 µM;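 active = mean of three repeat readings of reporter signal inhibition above a set limit, cut at about 70% in these data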;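 note: 0% = tunicamycin plus vehicle and 100% = wells lacking tunicamycin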
* hit, by the source's call.

For CC(=O)[C@H]1CCC2C3CC[C@H]4C[C@H](O)CC[C@]4(C)C3CC[C@@]21C (stereo partly specified) the results were CHOP inhibitor -1.
Screening CCOC(=O)c1c(-n2c(C)cc(C=C3C(=O)NC(=S)NC3=O)c2C)sc2c1CCCC2 returned CHOP inhibitor 107*, MT stabilize HCS 68, Lmaj promast 100*, Dynein cargo inh -4.6*, Autophagy HCS inactive, b-catenin transl 4, Dynein confirm active and CHOP confirm 140*.
For Cc1ccc(S(=O)(=O)N(c2cc(Cl)c(O)c(Cl)c2)P(=O)(OC(C)C)OC(C)C)cc1 the results were CHOP inhibitor -14, MT stabilize HCS 9, Lmaj promast 0, Dynein cargo inh -0.42, Autophagy HCS inactive and b-catenin transl -3.
Screening CCN1C(=O)/C(=C/c2ccc(N(CC)CC)cc2OC)C(=O)NC1=S returned CHOP inhibitor 100*, MT stabilize HCS 4, Lmaj promast 99*, Dynein cargo inh 1.1, Autophagy HCS inactive, b-catenin transl 2 and CHOP confirm -15.
`C=CCN1C(=O)/C(=C/c2ccc(N3CCOCC3)o2)C(=O)NC1=S` gave CHOP inhibitor -52, MT stabilize HCS 3, Lmaj promast 3, Dynein cargo inh -0.3, Autophagy HCS inactive and b-catenin transl 1.
Screening CCC(=NCCOc1ccc(Cl)cc1)c1c(O)n(C)c(=O)n(C)c1=O returned CHOP inhibitor 30, MT stabilize HCS 4, Lmaj promast -10, Dynein cargo inh 0.1 and Autophagy HCS inactive.
`O=C1NC(=O)N(Cc2ccco2)C(=O)/C1=C/c1ccc(-c2cccc([N+](=O)[O-])c2)o1` gave CHOP inhibitor 98*, MT stabilize HCS 2, Lmaj promast 99*, Dynein cargo inh -3.2, Autophagy HCS inactive, b-catenin transl -1 and CHOP confirm -104.
For CN1CN(c2cccc([N+](=O)[O-])c2)CN=C1N[N+](=O)[O-] the results were CHOP inhibitor 5, MT stabilize HCS 5, Lmaj promast -6, Dynein cargo inh 0.64, Autophagy HCS inactive and b-catenin transl -3.
For COc1ccc(N2C(=O)NC(=O)/C(=C\c3ccc([N+](=O)[O-])s3)C2=O)cc1 the results were CHOP inhibitor -1, MT stabilize HCS 4, Lmaj promast 97*, Dynein cargo inh -7.1*, Autophagy HCS inactive, b-catenin transl 1 and Dynein confirm active.
For CC[n+]1c(/C=C/C=C/c2ccc(N(C)C)cc2)sc2ccccc21 the results were CHOP inhibitor 64, Dynein cargo inh -3.7*, b-catenin transl 2 and Dynein confirm active.
For CCC(=NCCc1c[nH]c2ccccc12)c1c(O)n(C)c(=O)n(C)c1=O the results were CHOP inhibitor 63, MT stabilize HCS 3, Lmaj promast 1, Dynein cargo inh 0.21, Autophagy HCS inactive and b-catenin transl -7.
C=CCN1C(=O)NC(=O)/C(=C\c2ccc(-c3ccccc3[N+](=O)[O-])o2)C1=O was read as CHOP inhibitor 105*, MT stabilize HCS 1, Lmaj promast -4, Dynein cargo inh -0.35, Autophagy HCS inactive, b-catenin transl -1 and CHOP confirm -36.
CC(C)n1c(O)c(C2c3cc(Cl)ccc3Oc3[nH]c(=O)n(C(C)C)c(=O)c32)c(=O)[nH]c1=O (stereo unspecified) was read as CHOP inhibitor 107*, Dynein cargo inh -5.3*, b-catenin transl 0, Dynein confirm active and CHOP confirm 62.
For O=C(C[N+]12CCC(CC1)C(C(O)(c1ccccc1)c1ccccc1)C2)c1ccc(Br)cc1 (stereo unspecified) the results were CHOP inhibitor 5, Dynein cargo inh -0.81 and b-catenin transl 1.
COc1ccccc1N1C(=O)NC(=O)/C(=C/c2ccc([N+](=O)[O-])s2)C1=O was read as CHOP inhibitor -23, Dynein cargo inh -5.8*, b-catenin transl 0 and Dynein confirm active.
`COc1cccc(N2C(=O)NC(=O)/C(=C/c3ccc([N+](=O)[O-])s3)C2=O)c1` gave CHOP inhibitor -68, Dynein cargo inh -5.6*, b-catenin transl 2 and Dynein confirm active.
For COc1ccc(N2C(=O)NC(=O)/C(=C/c3ccc([N+](=O)[O-])s3)C2=O)cc1 the results were CHOP inhibitor 3, Dynein cargo inh -5.3*, b-catenin transl 0 and Dynein confirm active.
`COC1CC(OC2CCC3(C)C(CCC4C3CCC3(C)C(C5=CC(=O)OC5)C(OC(C)=O)CC43O)C2)OC(C)C1OC1OC(COC2OC(CO)C(O)C(O)C2O)C(O)C(O)C1O` (stereo unspecified) gave CHOP inhibitor 5, Dynein cargo inh -0.41 and b-catenin transl 10.
`CC(=O)Nc1ccccc1C(=O)OCc1ccccc1F` gave CHOP inhibitor -7, MT stabilize HCS 8, Lmaj promast -5, Dynein cargo inh -0.038, Autophagy HCS inactive and b-catenin transl -2.
COc1cccc(CNC2CN3CCC2CC3)c1OC (stereo unspecified) was read as CHOP inhibitor -7, MT stabilize HCS 2, Lmaj promast -2, Dynein cargo inh -0.11, Autophagy HCS inactive and b-catenin transl -5.
CC(=O)c1c(O)n(-c2cccc(Cl)c2)c(=O)[nH]c1=O (tested in a mixture with another compound) was read as CHOP inhibitor 11, Dynein cargo inh -0.03 and b-catenin transl -1.
`COc1ccc(CN2C(=O)NC(=O)/C(=C/c3ccc([N+](=O)[O-])s3)C2=O)cc1` gave CHOP inhibitor 8, Dynein cargo inh -4.3*, b-catenin transl -2 and Dynein confirm active.
CN(C)c1ccc(/C=C/C=C/c2sc3ccccc3[n+]2C)cc1 was read as CHOP inhibitor 48, Dynein cargo inh -0.28 and b-catenin transl 2.

Bioassay records: PubChem, several laboratories
